From ChEMBL document CHEMBL1133619, “Use of an additional hydrophobic binding site, the Z site, in the rational drug design of a new class of stronger trypanothione reductase inhibitor, quaternary alkylammonium phenothiazines” (J Med Chem, 2000)
Where “and” joins values, the source holds several entries; their conditions need not be identical. Equal values may be shown once. Calls of active or inactive are those of the source. No cut-off for these calls is given here.

Key:
[1] = biological target: T1, Glutathione reductase, mitochondrial (Homo sapiens) (UniProt P00390); assay: Compound at 1 mM was tested for the inhibition of human erythrocyte glutathione reductase; No inhibition
T1 sequence (whole entry): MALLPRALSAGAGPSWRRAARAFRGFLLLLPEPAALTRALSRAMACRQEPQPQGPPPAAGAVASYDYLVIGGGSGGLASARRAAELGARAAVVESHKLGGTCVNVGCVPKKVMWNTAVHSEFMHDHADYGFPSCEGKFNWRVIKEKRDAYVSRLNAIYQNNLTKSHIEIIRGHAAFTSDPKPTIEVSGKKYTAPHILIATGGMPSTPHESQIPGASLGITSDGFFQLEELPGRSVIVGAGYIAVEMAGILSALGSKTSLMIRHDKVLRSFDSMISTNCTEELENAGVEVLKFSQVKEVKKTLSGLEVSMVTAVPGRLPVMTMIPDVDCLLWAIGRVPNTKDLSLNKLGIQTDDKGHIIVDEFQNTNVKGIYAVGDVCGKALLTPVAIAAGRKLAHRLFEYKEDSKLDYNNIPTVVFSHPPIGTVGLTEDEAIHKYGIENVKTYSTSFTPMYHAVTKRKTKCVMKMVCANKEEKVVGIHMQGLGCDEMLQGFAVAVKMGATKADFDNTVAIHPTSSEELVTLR

Trypanothione reductase [2] = biological target: T2, Trypanothione reductase (Trypanosoma cruzi, UniProt P28593); assay: (§1) Inhibitory activity against Trypanosoma cruzi trypanothione reductase
T2 sequence (P28593 whole entry): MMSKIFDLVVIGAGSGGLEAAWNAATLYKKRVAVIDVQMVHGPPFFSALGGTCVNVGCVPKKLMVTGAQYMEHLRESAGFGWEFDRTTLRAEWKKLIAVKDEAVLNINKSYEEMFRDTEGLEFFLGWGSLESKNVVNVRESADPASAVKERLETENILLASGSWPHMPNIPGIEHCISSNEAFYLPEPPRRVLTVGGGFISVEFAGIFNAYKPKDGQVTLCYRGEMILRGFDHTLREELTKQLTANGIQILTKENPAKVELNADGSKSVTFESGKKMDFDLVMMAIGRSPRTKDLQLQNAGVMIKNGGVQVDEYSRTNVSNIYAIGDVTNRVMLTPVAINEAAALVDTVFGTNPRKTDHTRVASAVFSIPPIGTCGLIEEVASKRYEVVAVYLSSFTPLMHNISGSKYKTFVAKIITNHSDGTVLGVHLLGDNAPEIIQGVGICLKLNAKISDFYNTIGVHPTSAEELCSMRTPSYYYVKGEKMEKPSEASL

Trypanothione reductase [3] = biological target: T2, Trypanothione reductase; assay: as §1; remark: listed apart in the source
Procedure, shortened: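 T. cruzi TR, isolated enzyme (3 µg/mL), assayed at 25 °C in 0.02 M HEPES pH 7.25 with 0.15 M KCl, 1 mM EDTA and 0.1 mM NADPH. (ZCGdmapa)2 substrate was used at 0.24, 0.12, 0.06 or 0.03 mM, and Ki was fitted as linear competitive.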

Trypanosoma brucei [4] = assay: Antiparasitic activity against Trypanosoma brucei; type: functional; details: read-out: ED50 (the source's name)
Trypanosoma brucei [5] = assay: Activity against Trypanosoma brucei.
Trypanosoma cruzi [6] = assay: Antiparasitic activity against Trypanosoma cruzi at the dose of 1 uM; type: functional
Trypanosoma cruzi [7] = assay: Antiparasitic activity against Trypanosoma cruzi at the dose of 3 uM; type: functional
Trypanosoma cruzi [8] = assay: Antiparasitic activity against Trypanosoma cruzi.; type: functional; details: read-out: ED50 (the source's name)
[9] = biological target: T3, Glutathione reductase, mitochondrial (Homo sapiens, UniProt P00390); assay: Inhibitory activity against Human Erythrocyte glutathione reductase (GR).
T3 sequence (P00390 whole entry): T1 sequence (whole entry)

Q: `CN(C)CCCN1c2ccccc2Sc2ccc(Cl)cc21` was tested. Which NI [1] did it give?
A: inactive

Q: For `C[N+](C)(CCCN1c2ccccc2Sc2ccc(Cl)cc21)Cc1c(F)c(F)c(F)c(F)c1F`, which IC50 (Trypanothione reductase [2]) is on record?
A: 10 µM

Q: And the Ki (Trypanothione reductase [3])?
A: 1.67 µM

Q: What about the EC50 (Trypanosoma brucei [4]) of the same molecule?
A: 1.48 µg/mL and 2.55 µM

Q: How did the ED50 (Trypanosoma brucei [5]) turn out when `C[N+](C)(CCCN1c2ccccc2Sc2ccc(Cl)cc21)CC(=O)c1ccc2ccc3cccc4ccc1c2c34` was run?
A: 0.475 mg/L

Q: For `Cc1cc(C(=O)C[N+](C)(C)CCCN2c3ccccc3Sc3ccc(Cl)cc32)ccc1Cl`, which IC50 (Trypanothione reductase [2]) is on record?
A: 8.6 µM

Q: What about the Ki (Trypanothione reductase [3]) of the same molecule?
A: 1.43 µM

Q: And the EC50 (Trypanosoma brucei [4])?
A: 0.159 µg/mL and 280 nM

Q: With `C[N+](C)(CCCN1c2ccccc2Sc2ccc(Cl)cc21)Cc1ccc(OCc2ccccc2)cc1` as the molecule, how does the IC50 (Trypanothione reductase [2]) read?
A: 10.4 µM

Q: And the Ki (Trypanothione reductase [3])?
A: 0.47 µM

Q: What about the EC50 (Trypanosoma brucei [4]) of the same molecule?
A: 0.191 µg/mL and 350 nM

Q: With `COc1cc(C[N+](C)(C)CCCN2c3ccccc3Sc3ccc(Cl)cc32)cc(OC)c1` as the molecule, how does the IC50 (Trypanothione reductase [2]) read?
A: 5.4 µM

Q: What about the Ki (Trypanothione reductase [3]) of the same molecule?
A: 0.77 µM

Q: Which results are given for `C[N+](C)(CCCN1c2ccccc2Sc2ccc(Cl)cc21)Cc1ccc(Cl)c(Cl)c1`?
A: IC50 (Trypanothione reductase [2]): 0.78 µM; Ki (Trypanothione reductase [3]): 0.12 µM; EC50 (Trypanosoma brucei [4]): 0.546 µg/mL and 1.07 µM

Q: `CC(C)(C)c1ccc(C[N+](C)(C)CCCN2c3ccccc3Sc3ccc(Cl)cc32)cc1` was tested. Which IC50 (Trypanothione reductase [2]) did it give?
A: 4.1 µM

Q: And the Ki (Trypanothione reductase [3])?
A: 0.68 µM

Q: What about the inhibition at 1 µM (Trypanosoma cruzi [6]) of the same molecule?
A: 59.2%

Q: What about the inhibition at 3 µM (Trypanosoma cruzi [7]) of the same molecule?
A: 66.2%

Q: And the EC50 (Trypanosoma cruzi [8])?
A: < 1 µM

Q: What about the EC50 (Trypanosoma brucei [4]) of the same molecule?
A: 0.023 µg/mL and 42 nM

Q: Which IC50 (Trypanothione reductase [2]) does the source give for `Cc1ccc(C[N+](C)(C)CCCN2c3ccccc3Sc3ccc(Cl)cc32)cc1C` here?
A: 3.9 µM

Q: And the Ki (Trypanothione reductase [3])?
A: 0.47 µM

Q: Which IC50 (Trypanothione reductase [2]) does the source give for `C[N+](C)(CCCN1c2ccccc2Sc2ccc(Cl)cc21)Cc1cccc(Cl)c1` here?
A: 6.6 µM

Q: What about the Ki (Trypanothione reductase [3]) of the same molecule?
A: 2.4 µM

Q: What about the EC50 (Trypanosoma brucei [4]) of the same molecule?
A: 0.245 µg/mL and 470 nM

Q: `COc1ccc2c(C[N+](C)(C)CCCN3c4ccccc4Sc4ccc(Cl)cc43)cc(=O)oc2c1` was tested. Which IC50 (Trypanothione reductase [2]) did it give?
A: 2.95 µM

Q: What about the Ki (Trypanothione reductase [3]) of the same molecule?
A: 0.56 µM

Q: And the EC50 (Trypanosoma brucei [4])?
A: 3.11 µg/mL and 5.28 µM

Q: `C[N+](C)(CCCN1c2ccccc2Sc2ccc(Cl)cc21)C(c1ccccc1)c1ccccc1` was tested. Which IC50 (Trypanothione reductase [2]) did it give?
A: 1.2 µM

Q: And the Ki (Trypanothione reductase [3])?
A: 0.71 µM

Q: And the EC50 (Trypanosoma brucei [4])?
A: 0.035 µg/mL and 62 nM

Q: Which results are given for `C[N+](C)(CCCN1c2ccccc2Sc2ccc(Cl)cc21)CC(=O)C12CC3CC(CC(C3)C1)C2`?
A: IC50 (Trypanothione reductase [2]): 12.8 µM; Ki (Trypanothione reductase [3]): 1.23 µM

Q: Which results are given for `C[N+](C)(CCCN1c2ccccc2Sc2ccc(Cl)cc21)Cc1ccccc1`?
A: IC50 (Trypanothione reductase [2]): 8.02 µM; Ki (Trypanothione reductase [3]): 1.3 µM

Q: Which IC50 (Trypanothione reductase [2]) does the source give for `Cc1ccc(C[N+](C)(C)CCCN2c3ccccc3Sc3ccc(Cl)cc32)cc1` here?
A: 10.8 µM

Q: And the Ki (Trypanothione reductase [3])?
A: 1.8 µM

Q: What about the EC50 (Trypanosoma brucei [4]) of the same molecule?
A: 0.205 µg/mL and 410 nM

Q: What does the source list for `C[N+](C)(CCCN1c2ccccc2Sc2ccc(Cl)cc21)Cc1ccc(Cl)cc1`?
A: Ki [9]: 2200 µM; IC50 (Trypanothione reductase [2]): 12.7 µM; Ki (Trypanothione reductase [3]): 1.7 µM; EC50 (Trypanosoma brucei [4]): 0.675 µg/mL and 1.41 µM

Q: What does the source list for `C[N+](C)(CCCN1c2ccccc2Sc2ccc(Cl)cc21)Cc1ccc(Br)cc1`?
A: IC50 (Trypanothione reductase [2]): 11.9 µM; Ki (Trypanothione reductase [3]): 1.5 µM; EC50 (Trypanosoma brucei [4]): 0.508 µg/mL and 900 nM

Q: `C[N+](C)(C)CCCN1c2ccccc2Sc2ccc(Cl)cc21` was tested. Which IC50 (Trypanothione reductase [2]) did it give?
A: 28 µM

Q: What about the Ki (Trypanothione reductase [3]) of the same molecule?
A: 1.1 µM

Q: Which Ki [9] does the source give for `C[N+](C)(CCCN1c2ccccc2Sc2ccc(Cl)cc21)CC1CCCCC1` here?
A: 2000 µM

Q: What about the IC50 (Trypanothione reductase [2]) of the same molecule?
A: 10.5 µM

Q: What about the Ki (Trypanothione reductase [3]) of the same molecule?
A: 2.3 µM

Q: And the EC50 (Trypanosoma brucei [4])?
A: 0.159 µg/mL and 320 nM

Q: Which results are given for `C[N+](C)(CCCN1c2ccccc2Sc2ccc(Cl)cc21)Cc1ccc2ccccc2c1`?
A: IC50 (Trypanothione reductase [2]): 9.3 µM; Ki (Trypanothione reductase [3]): 1.55 µM; EC50 (Trypanosoma brucei [4]): 0.068 µg/mL and 120 nM

Q: Which IC50 (Trypanothione reductase [2]) does the source give for `C[N+](C)(CCCN1c2ccccc2Sc2ccc(Cl)cc21)Cc1ccc([N+](=O)[O-])cc1.[Cl-]` here?
A: 17.9 µM

Q: And the Ki (Trypanothione reductase [3])?
A: 2.98 µM

Q: What about the EC50 (Trypanosoma brucei [4]) of the same molecule?
A: 0.348 µg/mL and 650 nM
